Test results taken from paper PMC2771698 (Journal of medicinal chemistry, 2009).
Several values for one entry are separate records, joined by “and”; a condition that tells them apart may be missing. Equal values may be shown once. Read-outs that look alike come from different tables or passages of the source.

What was measured:
[1] = cited from earlier work
[2] = tested on: T. cruzi amastigotes; assay: T. cruzi; format: cell-based, Trypanosoma cruzi; conditions: read-out: EC50 T. cruzi
How it was run: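 β-galactosidase-expressing Tulahuen strain grown as intracellular amastigotes in murine 3T3 fibroblasts, 96-well format, colorimetric read-out. Test compounds HPLC-purified to a single peak, with ≥95% estimated purity by 1H NMR. Each tested in triplicate to derive EC50.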

[3] = Single oral dose pharmacokinetics in BALB/c mice; format: in vivo; conditions: single dose 50 mg/kg oral gavage; for AUC 0_5hr, Mouse 1, 2, 3 / Tmax, Mouse 1, 2, 3 / Cmax, Mouse 1, 2, 3: Balb/c mice, individual mice, 50 mg/kg; for Cmax, Mouse 1, 2, 3: plasma
[4] = tested on: T. cruzi trypomastigotes (Tulahuen strain); assay: Efficacy in mice infected with T. cruzi; format: in vivo; conditions: days 7–27 post-infection
How it was run: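 Female BALB/c mice (7–8 weeks) infected subcutaneously with 1×10^4 Tulahuen trypomastigotes; treatment began day 7 post-infection. Groups of 6 dosed by oral gavage twice daily for 21 days, 100 µL per dose in 20% (w/v) hydroxypropyl β-cyclodextrin; vehicle-only group included. Parasitemia counted in 5 µL tail blood under coverslip, 50 high-power fields, through day 97. Pre-morbid mice euthanized; survivors sacrificed day 100.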

[5] = tested on: T. cruzi; assay: PCR detection of T. cruzi parasitemia in blood of treated mice at day 100; format: in vivo; conditions: for PCR parasite detection after 100 days post infection: days 7–27 post-infection, groups of 6
[6] = mice and rats; cited from earlier work
[7] = 50 mg/kg oral gavage twice per day
[8] = 20 mg/kg oral gavage twice per day

For c1ccc(-c2ccc(Cn3cncc3CNc3ccc(-c4cncs4)c(-c4ccccc4)c3)cc2)cc1 [Compound 27a], the “pharmacokinetic profile in mice” value [1] is given as “good pharmacokinetic profile”.
In the case of c1ccc(-c2ccc(Cn3cncc3CNc3ccc(-c4nc5ccccc5s4)c(-c4ccccc4)c3)cc2)cc1 [Compound 27d], the “pharmacokinetic profile in mice” value [1] is given as “good pharmacokinetic profile”.
With CC(C)c1ccc(Cn2cncc2CNc2ccc(-c3nc4ccccc4s3)c(-c3ccccc3)c2)cc1 [Compound 32a] the EC50 ([2]; Table 3, general structure III) was 860 nM.
In the case of CCc1ccc(Cn2cncc2CNc2ccc(-c3nc4ccccc4s3)c(-c3ccccc3)c2)cc1 [Compound 32b], the EC50 ([2]; Table 3, general structure III) is reported as 190 nM.
Fc1ccc(Cn2cncc2CNc2ccc(-c3nc4ccccc4s3)c(-c3ccccc3)c2)c(F)c1 [Compound 32d] showed an EC50 ([2]; Table 3, general structure III) of 630 nM.
For Cc1ccccc1-c1ccc(Cn2cncc2CNc2ccc(-c3nc4ccccc4s3)c(-c3ccccc3)c2)cc1 [Compound 32f], the EC50 ([2]; Table 3, general structure III) was 180 nM.
Molecule Cc1ccccc1-c1cc(NCc2cncn2Cc2ccc(-c3ccccc3)cc2)ccc1-c1nc2ccccc2s1 [Compound 32g] has an EC50 ([2]; Table 3, general structure III) of 42 nM.
Molecule Cc1cccc(-c2cc(NCc3cncn3Cc3ccc(-c4ccccc4)cc3)ccc2-c2nc3ccccc3s2)c1C [Compound 32h] has an EC50 ([2]; Table 3, general structure III) of 101 nM.
c1ccc(Cn2cncc2CNc2cccc(-c3ccccc3)c2)cc1 [Compound 35e] gave an EC50 ([2]; Table 4, general structure IV) of 400 nM.
In the case of Cc1ccccc1-c1cccc(NCc2cncn2Cc2ccccc2)c1 [Compound 35g], the EC50 ([2]; Table 4, general structure IV) is reported as 310 nM.
Cc1cccc(-c2cccc(NCc3cncn3Cc3ccccc3)c2)c1C [Compound 35i] showed an EC50 ([2]; Table 4, general structure IV) of 300 nM.
With c1ccc(Cn2cncc2CNc2cccc(-c3cccnc3)c2)cc1 [Compound 35j] the EC50 ([2]; Table 4, general structure IV) was 760 nM.
In the case of Nc1cc(-c2ccccc2)ccc1Cn1cncc1CNc1ccc(Cl)c(-c2ccccc2)c1 [Compound 44a, (6-Chloro-biphenyl-3-yl)-[3-(3-amino-biphenyl-4-ylmethyl)-3H-imidazol-4-ylmethyl]-amine], the EC50 ([2]; Table 5, general structure V) is reported as 1.5 nM and 2.1 nM, the “AUC 0_5hr, Mouse 1, 2, 3” value [3] is reported as 6700 ng·h/mL and 5600 ng·h/mL and the “Tmax, Mouse 1, 2, 3” value [3] is reported as 1.0 h. The “Cmax, Mouse 1, 2, 3” value [3] was 1900 ng/mL, the “suppression of parasitemia in blood (microscopy)” value (shortened to “suppression of parasitemia”) [4, 7] was “dramatically suppressed” and the “PCR parasite detection after 100 days post infection” value (“PCR parasite detection” for short) [5, 7] was 6 of 6 mice.
N#Cc1ccc(NCc2cncn2Cc2ccc(-c3ccccc3)cc2N)cc1-c1ccccc1 [Compound 44b] gave an EC50 ([2]; Table 5, general structure V) of 2.6 nM.
For Nc1cc(-c2ccccc2)ccc1Cn1cncc1CNc1ccc(-c2nc3ccccc3s2)c(-c2ccccc2)c1 [Compound 44d], the “AUC 0_5hr, Mouse 1, 2, 3” value [3] was 32400 ng·h/mL and 29000 ng·h/mL, the “Tmax, Mouse 1, 2, 3” value [3] was 2.0 h and the “Cmax, Mouse 1, 2, 3” value [3] was 8600 ng/mL. For the same molecule, the “drug loss from plasma out to 5 hr” value ([3]; mice) was “significant drug loss was not observed”, the “suppression of parasitemia” value [4, 8] was “dramatically suppressed” and the “suppression of parasitemia” value [4, 7] was “most suppression”. For the same molecule, the “PCR parasite detection” value [5, 8] was 5 of 6 mice, the “PCR parasite detection” value [5, 7] was 2 of 6 mice and the “mice with parasitemia suppressed below PCR detectability” value ([5]; 50 mg/kg twice per day, day 100) was 4 of 6.
Nc1cc(-c2ccccc2)ccc1Cn1cncc1CNc1ccc(-c2cncs2)c(-c2ccccc2)c1 [Compound 44e] gave an EC50 ([2]; Table 5, general structure V) of 13 nM.
For CC[C@@H]([C@H](C)O)n1ncn(-c2ccc(N3CCN(c4ccc(OC[C@@H]5CO[C@@](Cn6cncn6)(c6ccc(F)cc6F)C5)cc4)CC3)cc2)c1=O [Posaconazole, posaconazole, reference compound], the “suppression of parasitemia” value [4, 8] is listed as “most suppression”, the “PCR parasite detection” value [5, 8] is listed as 0 of 6 mice and the terminal phase half-life [6] is listed as 7 to 9 h.
